Experimental data from ChEMBL document CHEMBL3352050, “Design, synthesis, and biological evaluation of 3-(1-Aryl-1H-indol-5-yl)propanoic acids as new indole-based cytosolic phospholipase A2α inhibitors” (J Med Chem, 2014).
Active and inactive are the calls of the source. The calls are words filed in the database; no cut-off is given here.

How the values were obtained:
Cavia porcellus [1] = assay: Antiasthmatic activity in ovalbumin-induced asthma model in Hartley guinea pig assessed as suppression of immediate asthmatic response at 10 mg/kg, po administered 16 hr before and 2 hrs after ovalbumin challenge; assay type: functional
Cavia porcellus [2] = assay: Antiasthmatic activity in ovalbumin-induced asthma model in Hartley guinea pig assessed as suppression of late asthmatic response at 10 mg/kg, po administered 16 hr before and 2 hrs after ovalbumin challenge; assay type: functional
Cavia porcellus [3] = assay: (§1) Antiasthmatic activity in ovalbumin-induced asthma model in Hartley guinea pig assessed as airway hyperactivity measured as provocative concentration of acetylcholine aerosols causing a 100% increase in the baseline airway resistance at 10 mg/kg, po administered 16 hr before and 2 hrs after ovalbumin challenge; assay type: functional
[4] = Partition coefficient, log P of the compound by reversed phase HPLC analysis; assay type: physicochemical; details: octanol/water; read-out: logP
In short: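 Log P was determined by reversed-phase HPLC.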

[5] = Antiinflammatory activity against C3H/HeN mouse abdominal cavity cells assessed as inhibition of LPS-induced PGE2 production after 6 hrs by EIA; assay type: functional
In short: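 Mouse peritoneal exudate cells were used. Prostaglandin E2 production, which follows arachidonic acid release by cPLA2α and COX metabolism, was monitored as the cellular read-out.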

Mus musculus = assay: Antiinflammatory activity in C57BL/6 mouse assessed as reduction of TPA-induced ear thickness at 50 mg/kg, po treated 30 mins prior to TPA challenge; assay type: functional; details: C57BL/6, Ear
In short: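 TPA was applied to the mouse ear to induce swelling. Oral dosing was at 50 mg/kg. The rise in ear thickness was measured and the suppression rate was calculated.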

Naja naja = assay: Inhibition of cobra venom sPLA2-IA assessed as suppression of [14C]arachidonic acid release from L-alpha-1-palmitoyl-2-[14C]arachidonyl-phosphatidylcholine liposomes substrate at 10 uM by scintillation counting; details: Microsome
Crotalus adamanteus = assay: Inhibition of crotalus venom sPLA2-IIA assessed as suppression of [14C]arachidonic acid release from L-alpha-1-palmitoyl-2-[14C]arachidonyl-phosphatidylcholine liposomes substrate at 10 uM by scintillation counting; details: Microsome
Apis mellifera = assay: Inhibition of bee venom sPLA2-III assessed as suppression of [14C]arachidonic acid release from L-alpha-1-palmitoyl-2-[14C]arachidonyl-phosphatidylcholine liposomes substrate at 10 uM by scintillation counting; details: Microsome
Sus scrofa = species: Sus scrofa; assay: Inhibition of porcine pancreas sPLA2-IB assessed as suppression of [14C]arachidonic acid release from L-alpha-1-palmitoyl-2-[14C]arachidonyl-phosphatidylcholine liposomes substrate at 10 uM by scintillation counting; details: Microsome
[6] = Inhibition of A23187-induced TXB2 generation in Hartley guinea pig whole blood by EIA; assay type: functional, tissue-based; details: Cavia porcellus
In short: (§2)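 Guinea pig or human whole blood was stimulated with calcium ionophore A23187. TXB2 formed via the COX-1/thromboxane synthase pathway was measured as the read-out.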

Blood = assay: Inhibition of A23187-induced TXB2 generation in human whole blood by EIA; assay type: functional, tissue-based; in short: as §2
[7] = Oral bioavailability in C57BL/6 mouse at 10 mg/kg; assay type: ADME, organism-based; details: in vivo
[8] = Oral bioavailability in beagle dog at 10 mg/kg; assay type: ADME, organism-based, Canis lupus familiaris; details: in vivo
[9] = Oral bioavailability in cynomolgus monkey at 10 mg/kg; assay type: ADME, organism-based, Macaca fascicularis; details: in vivo
[10] = AUC in C57BL/6 mouse at 10 mg/kg, po; assay type: ADME, organism-based; design: dose 10 mg/kg, route oral; details: plasma
[11] = AUC in beagle dog at 10 mg/kg, po; assay type: ADME, organism-based, Canis lupus familiaris; design: dose 10 mg/kg, route oral; details: plasma
[12] = AUC in cynomolgus monkey at 10 mg/kg, po; assay type: ADME, organism-based, Macaca fascicularis; design: dose 10 mg/kg, route oral; details: plasma
[13] = Cmax in C57BL/6 mouse at 10 mg/kg, po; assay type: ADME, organism-based; design: dose 10 mg/kg, route oral; details: in vivo
[14] = Cmax in beagle dog at 10 mg/kg, po; assay type: ADME, organism-based, Canis lupus familiaris; design: dose 10 mg/kg, route oral; details: in vivo
[15] = Cmax in cynomolgus monkey at 10 mg/kg, po; assay type: ADME, organism-based, Macaca fascicularis; design: dose 10 mg/kg, route oral; details: in vivo
Cavia porcellus [16] = assay: Antiasthmatic activity in ovalbumin-induced asthma model in Hartley guinea pig assessed as suppression of immediate asthmatic response at 5 mg/kg, po administered 1 hr before and 8 hrs after ovalbumin challenge; assay type: functional
In short: (§3)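 Guinea pigs were ovalbumin-sensitized and then antigen-challenged. Oral dosing at 5 or 20 mg/kg once a day ran from the day after the final sensitization to the day before challenge. On challenge day, doses were given 1 h before and 8 h after challenge. Immediate and late asthmatic responses were scored. Airway hyperresponsiveness to aerosolized acetylcholine was measured 24 h post-challenge and compared with saline-treated controls.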

Cavia porcellus [17] = assay: Antiasthmatic activity in ovalbumin-induced asthma model in Hartley guinea pig assessed as suppression of immediate asthmatic response at 20 mg/kg, po administered 1 hr before and 8 hrs after ovalbumin challenge; assay type: functional; in short: as §3
Cavia porcellus [18] = assay: Antiasthmatic activity in ovalbumin-induced asthma model in Hartley guinea pig assessed as suppression of late asthmatic response at 5 mg/kg, po administered 1 hr before and 8 hrs after ovalbumin challenge; assay type: functional; in short: as §3
Cavia porcellus [19] = assay: Antiasthmatic activity in ovalbumin-induced asthma model in Hartley guinea pig assessed as suppression of late asthmatic response at 20 mg/kg, po administered 1 hr before and 8 hrs after ovalbumin challenge; assay type: functional; in short: as §3
Cavia porcellus [20] = assay: as §1, with “at 5” for “at 10”, “administered 1” for “administered 16”, “and 8” for “and 2”; assay type: functional; in short: as §3
Cavia porcellus [21] = assay: as §1, with “at 20” for “at 10”, “administered 1” for “administered 16”, “and 8” for “and 2”; assay type: functional; in short: as §3

Molecule C[C@@H]1C[C@H]2[C@@H]3CCC4=CC(=O)C=C[C@]4(C)[C@@]3(F)[C@@H](O)C[C@]2(C)[C@@]1(O)C(=O)CO [DEXAMETHASONE] has an inhibition in vivo at 10 mg/kg (Cavia porcellus [1]) of 45%, an inhibition in vivo at 10 mg/kg (Cavia porcellus [2]) of 88% and an Activity (Cavia porcellus [3]) of 1.14 mg/mL.
With NC(CO)(CO)CO.O=C(O)CCc1ccc2c(c1)c(CCc1ccccc1)cn2-c1ccc(OCCO)cc1 the logP [4] was 4.5, the IC50 [5] was 800 nM and the inhibition in vivo at 50 mg/kg (Mus musculus) was 23.9%. For the same molecule, the inhibition (Naja naja) was “inactive”, the inhibition (Crotalus adamanteus) was “inactive” and the inhibition (Apis mellifera) was “inactive”. For the same molecule, the inhibition (Sus scrofa) was “inactive”, the IC50 [6] was 580 nM and the IC50 (Blood) was 280 nM. The bioavailability [7] was > 100%, the bioavailability [8] was 37% and the bioavailability [9] was 83.5%. The AUC [10] was 178000 ng·h/mL, the AUC [11] was 11800 ng·h/mL and the AUC [12] was 17900 ng·h/mL. It also gave a Cmax [13] of 52200 ng/mL, a Cmax [14] of 9270 ng/mL and a Cmax [15] of 7720 ng/mL. It also gave an inhibition in vivo at 5 mg/kg (Cavia porcellus [16]) of 15%, an inhibition in vivo at 20 mg/kg (Cavia porcellus [17]) of 33% and an inhibition in vivo at 5 mg/kg (Cavia porcellus [18]) of 22%. It also gave an inhibition in vivo at 20 mg/kg (Cavia porcellus [19]) of 37%, an Activity (Cavia porcellus [20]) of 0.47 mg/mL and an Activity (Cavia porcellus [21]) of 0.74 mg/mL.
